≈ marks a conversion by molar mass, not a printed value.
Columns and labels:
[1] = Equilibrium aqueous solubility of the compound at pH 7.4 after 4 hrs; type: physicochemical; conditions: aqueous medium
[2] = Equilibrium aqueous solubility of the compound at pH 4 after 4 hrs; type: physicochemical; conditions: aqueous medium
[3] = Equilibrium aqueous solubility of the compound at pH 2.1 after 4 hrs; type: physicochemical; conditions: aqueous medium
[4] = Oral bioavailability in Wistar rat at 10 mg/kg administered via gavage by LC/MS/MS analysis; type: ADME, organism-based; conditions: in vivo
Method in brief: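 Fasted male Wistar rats given 10 mg/kg PO as a suspension in 1% Tween 80, 0.5% w/v NaCMC. Serial plasma sampling (K2EDTA) at 0.25–24 h, acetonitrile precipitation, LC/MS/MS. Non-compartmental analysis per animal; bioavailability calculated against the 3 mg/kg IV group; mean of n=4.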

[5] = Clearance in Wistar rat at 3 mg/kg, iv by LC/MS/MS analysis; type: ADME, organism-based; conditions: in vivo
Method in brief: (§1)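 Male Wistar rats (230 ± 15 g), fasted overnight, given 3 mg/kg IV via tail vein as a solution (0.6 mg/mL, 5 mL/kg) in NMP-based vehicles with acetate buffer pH 4.2. Serial plasma sampling (K2EDTA) from 0.008 to 24 h. Acetonitrile precipitation, then LC/MS/MS. Non-compartmental analysis per animal; mean of n=4.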

[6] = tested on: Liver; assay: Metabolic stability in rat liver microsomes assessed as metabolic rate at 1 uM preincubated for 5 mins followed by addition of NADPH measured after 3 to 30 mins by LC-MS/MS analysis; type: ADME, microsome
[7] = target: T1, Adenosine receptor A2b (Homo sapiens, UniProt P29275); assay: Displacement of [3H]-MRS-1754 from human adenosine A2B receptor expressed in HEK293 cell membranes measured after 90 mins
T1 sequence (P29275 whole entry): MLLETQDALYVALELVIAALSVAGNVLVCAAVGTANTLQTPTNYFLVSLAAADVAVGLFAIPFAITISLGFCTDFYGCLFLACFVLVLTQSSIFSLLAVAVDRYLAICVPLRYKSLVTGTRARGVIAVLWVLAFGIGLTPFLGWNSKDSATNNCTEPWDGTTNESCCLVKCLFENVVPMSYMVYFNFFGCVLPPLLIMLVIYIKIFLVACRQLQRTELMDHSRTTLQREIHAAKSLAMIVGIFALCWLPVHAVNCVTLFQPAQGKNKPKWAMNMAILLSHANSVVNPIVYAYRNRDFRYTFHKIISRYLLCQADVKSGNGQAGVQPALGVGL

[8] = Volume of distribution at steady state in Wistar rat at 3 mg/kg, iv by LC/MS/MS analysis; type: ADME, organism-based; conditions: in vivo, read-out: Vdss; method in brief: as §1
[9] = target: T2, Adenosine receptor A1 (Homo sapiens, UniProt P30542); assay: Displacement of [3H]-DPCPX from human adenosine A1 receptor expressed in HEK293 cell membranes measured after 90 mins
T2 sequence (P30542 whole entry): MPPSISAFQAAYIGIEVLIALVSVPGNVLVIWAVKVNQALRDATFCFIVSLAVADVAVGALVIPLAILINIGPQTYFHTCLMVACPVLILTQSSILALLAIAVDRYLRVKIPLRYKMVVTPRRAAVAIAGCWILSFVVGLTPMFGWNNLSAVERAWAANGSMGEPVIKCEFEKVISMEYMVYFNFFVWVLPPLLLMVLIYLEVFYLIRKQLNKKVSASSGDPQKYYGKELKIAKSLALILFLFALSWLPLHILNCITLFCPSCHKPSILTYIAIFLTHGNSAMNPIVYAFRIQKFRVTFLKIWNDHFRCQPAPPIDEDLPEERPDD
Method in brief: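 Competition binding on membranes from HEK-293 cells overexpressing human A1, A2A, A2B or A3, washed with ADA. Radioligands: [3H]-DPCPX 1 nM (A1), [3H]ZM241385 1 nM (A2A), [3H]-MRS-1754 1.6 nM (A2B), [3H]-HEMADO 2 nM (A3). Buffer was 50 mM Tris with EDTA and ADA; MgCl2 10 mM for A2A/A3; A2B at pH 6.5 with 5 mM MgCl2. Incubation 90 min at room temperature, then filtration. Nonspecific binding defined by NECA 100 μM. Ki values: mean of two experiments, triplicate points.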

[10] = target: T1, Adenosine receptor A2b; assay: Antagonist activity at human adenosine A2B receptor expressed in HEK293 cell membranes assessed as decrease in NECA/forskolin-induced cAMP level pretreated for 15 mins followed by agonist addition for 15 mins and subsequent forskolin stimulation measured after 30 mins; type: functional, cell-based
[11] = target: hERG (KCNH2) (Homo sapiens, UniProt Q12809); assay: Inhibition of [3H]-astemizole binding to human ERG at 10 uM after 2 hrs by liquid scintillation counting method relative to control; conditions: probe [3H]-astemizole
[12] = tested on: Liver; assay: Metabolic stability in human liver microsomes assessed as metabolic rate at 1 uM preincubated for 5 mins followed by addition of NADPH measured after 3 to 30 mins by LC-MS/MS analysis; type: ADME, microsome
[13] = AUC (0 to t) in Wistar rat at 3 mg/kg, iv by LC/MS/MS analysis; type: ADME, organism-based; conditions: in vivo
Method in brief: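 Overnight-fasted male Wistar rats received a 3 mg/kg tail-vein solution (0.6 mg/mL, 5 mL/kg). Vehicle was 10% NMP with PEG300, Cremophor EL and/or HPβ-CD in 0.1 M acetate buffer, pH 4.2; co-solvents varied by compound. Serial K2EDTA blood samples (n=3/time point) taken 0.008–24 h. Plasma measured by LC/MS/MS; non-compartmental AUC0-t per animal.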

[14] = target: T3, Adenosine receptor A3 (Homo sapiens) (UniProt P0DMS8); assay: Displacement of [3H]-HEMADO from human adenosine A3 receptor expressed in HEK293 cell membranes at 1 uM measured after 90 mins relative to control
T3 sequence (whole entry): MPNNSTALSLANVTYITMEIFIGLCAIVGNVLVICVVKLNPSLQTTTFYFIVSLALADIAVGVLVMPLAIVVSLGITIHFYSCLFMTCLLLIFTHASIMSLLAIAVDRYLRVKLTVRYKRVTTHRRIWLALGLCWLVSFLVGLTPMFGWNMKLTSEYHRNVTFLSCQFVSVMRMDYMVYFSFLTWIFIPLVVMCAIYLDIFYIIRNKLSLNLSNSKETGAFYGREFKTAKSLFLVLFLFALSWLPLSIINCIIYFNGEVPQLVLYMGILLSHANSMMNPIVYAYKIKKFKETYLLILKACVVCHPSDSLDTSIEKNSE

[15] = target: T4, Adenosine receptor A2b (Homo sapiens) (UniProt P29275); assay: Displacement of [3H]-MRS-1754 from human adenosine A2B receptor expressed in HEK293 cell membranes at 1 uM measured after 90 mins relative to control
T4 sequence (whole entry): T1 sequence (P29275 whole entry)

[16] = target: Cytochrome P450 3A (Homo sapiens, UniProt P08684+P20815+Q9HB55+P24462); assay: Inhibition of CYP3A in human liver microsomes at 5 to 25 uM using testosterone as substrate preincubated for 5 mins with substrate followed by NADPH addition measured after 10 mins by LC-MS/MS analysis; type: ADME; conditions: microsomes, 10 min, 25 µM
[17] = target: T5, Adenosine receptor A1 (Homo sapiens) (UniProt P30542); assay: Displacement of [3H]-DPCPX from human adenosine A1 receptor expressed in HEK293 cell membranes at 1 uM measured after 90 mins relative to control
T5 sequence (whole entry): T2 sequence (P30542 whole entry)

hERG (KCNH2), sequence (Q12809 whole entry): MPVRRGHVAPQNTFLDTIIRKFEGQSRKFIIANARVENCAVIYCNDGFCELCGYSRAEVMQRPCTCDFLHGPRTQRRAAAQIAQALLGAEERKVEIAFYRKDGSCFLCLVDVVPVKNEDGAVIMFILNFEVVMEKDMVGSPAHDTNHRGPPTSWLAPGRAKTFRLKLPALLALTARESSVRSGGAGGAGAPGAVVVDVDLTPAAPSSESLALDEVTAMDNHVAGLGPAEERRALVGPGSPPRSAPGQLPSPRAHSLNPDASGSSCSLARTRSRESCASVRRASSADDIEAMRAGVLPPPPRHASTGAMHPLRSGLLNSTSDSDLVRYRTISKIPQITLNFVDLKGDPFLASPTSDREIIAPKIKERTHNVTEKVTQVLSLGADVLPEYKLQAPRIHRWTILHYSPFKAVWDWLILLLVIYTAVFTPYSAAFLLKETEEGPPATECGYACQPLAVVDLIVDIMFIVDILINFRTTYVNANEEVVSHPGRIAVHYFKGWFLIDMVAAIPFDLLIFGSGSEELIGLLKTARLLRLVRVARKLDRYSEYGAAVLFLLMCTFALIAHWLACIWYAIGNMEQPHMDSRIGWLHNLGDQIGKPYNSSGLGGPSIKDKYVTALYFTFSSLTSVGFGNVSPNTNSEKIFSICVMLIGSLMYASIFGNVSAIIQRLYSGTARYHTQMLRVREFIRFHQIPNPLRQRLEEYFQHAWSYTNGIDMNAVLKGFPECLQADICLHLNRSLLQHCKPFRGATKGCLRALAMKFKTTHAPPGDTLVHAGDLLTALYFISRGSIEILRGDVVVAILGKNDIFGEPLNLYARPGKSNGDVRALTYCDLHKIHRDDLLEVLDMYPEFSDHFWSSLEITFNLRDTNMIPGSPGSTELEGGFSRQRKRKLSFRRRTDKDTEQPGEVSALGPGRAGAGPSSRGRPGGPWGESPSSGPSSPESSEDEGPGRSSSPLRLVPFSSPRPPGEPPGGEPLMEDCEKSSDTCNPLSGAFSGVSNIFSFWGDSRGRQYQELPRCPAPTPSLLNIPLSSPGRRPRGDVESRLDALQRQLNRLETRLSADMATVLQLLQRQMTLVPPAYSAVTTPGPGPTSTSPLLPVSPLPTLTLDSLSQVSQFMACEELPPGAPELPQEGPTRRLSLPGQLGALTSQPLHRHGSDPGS

Row | SMILES | solubility thermodynamic at 4 h [1] | solubility thermodynamic at 4 h [2] | solubility thermodynamic at 4 h [3] | bioavailability [4] | clearance [5] | Drug metabolism [6] | Ki [7] | Vd [8] | Ki [9] | Ki [10] | Drug metabolism [12] | AUC(0-t) [13] | inhibition [14] | inhibition [15] | inhibition (INH) [16] | inhibition [17] | inhibition at 2 h, 10 µM [11]
1 | CCN(CC)C1CCC(C)(C(=O)Nc2nc3c(OC)ccc(N4CCOCC4)c3s2)CC1 (centres undefined) | 1590 µM (≈ 731 µg/mL) | 1810 µM (≈ 832 µg/mL) | 1840 µM (≈ 848 µg/mL) | 61% | 2.23 L/h/kg | 0.01 nmol/min/mg | 0.5 µM | 6.1 L/kg | 1.2 µM | 0.65 µM | 0.03 nmol/min/mg | 2.7 µM·h | – | – | – | – | 13%
2 | COc1ccc(N2CCOCC2)c2sc(NC(=O)C(C)(C)Oc3ccc(F)c(F)c3)nc12 | < 6 µM | < 6 µM | < 6 µM | 17% | 0.612 L/h/kg | 0.09 nmol/min/mg | 5 µM | 2.1 L/kg | 1.1 µM | – | 0.07 nmol/min/mg | 10.7 µM·h | 28% | 34% | Not Active | 38% | < 5%

Further compounds by falling Ki [7], results first:

Row | solubility thermodynamic at 4 h [1] | solubility thermodynamic at 4 h [2] | solubility thermodynamic at 4 h [3] | bioavailability [4] | clearance [5] | Drug metabolism [6] | Ki [7] | Vd [8] | Ki [9] | Ki [10] | Drug metabolism [12] | AUC(0-t) [13] | inhibition [14] | inhibition [15] | inhibition (INH) [16] | inhibition [17] | SMILES | inhibition at 2 h, 10 µM [11]
3 | < 6 µM | < 6 µM | < 6 µM | 6% | 0.9 L/h/kg | 0.04 nmol/min/mg | 10 µM | 1.4 L/kg | 5 µM | – | 0.02 nmol/min/mg | 7.6 µM·h | 11% | 0% | Not Active | 16% | COc1ccc(N2CCOCC2)c2sc(NC(=O)C(C)(C)Oc3ccc(F)cc3)nc12 | < 5%
4 | < 6 µM | < 6 µM | < 6 µM | 21.7% | 0.396 L/h/kg | < 0.04 nmol/min/mg | 1.4 µM | 2.1 L/kg | 0.5 µM | 2 µM | < 0.04 nmol/min/mg | 16.4 µM·h | 46% | 24% | Not Active | 46% | COc1cnc(N2CCOCC2)c2sc(NC(=O)C(C)(C)Oc3ccc(F)cc3)nc12 | < 10%
5 | 114 µM (≈ 47.8 µg/mL) | 111 µM (≈ 46.6 µg/mL) | 139 µM (≈ 58.3 µg/mL) | 63% | 1.92 L/h/kg | < 0.04 nmol/min/mg | 0.5 µM | 1.5 L/kg | 2.9 µM | 2 µM | < 0.04 nmol/min/mg | 3.7 µM·h | – | – | – | – | COc1ccc(N2CCOCC2)c2sc(NC(=O)C3(C)CCC(C)(O)CC3)nc12 (centres undefined) | –

Reference: ChEMBL document CHEMBL4002602, “Design, Synthesis of Novel, Potent, Selective, Orally Bioavailable Adenosine A2A Receptor Antagonists and Their Biological Evaluation” (J Med Chem, 2017)
